Source: article PMC6606825 (Journal of Ginseng Research, 2018)

Experiment: Pharmacokinetics of CK and its metabolite 20
Assay type: in vivo, healthy Chinese volunteers
Summary of the method: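 Healthy adults given one oral tablet dose fasting (overnight, or 10 h in a crossover food-effect arm); 30 subjects from the 100/200/400 mg groups were pooled with 24 from 200 mg fasting periods. Plasma was stored at −70°C, extracted with MTBE plus internal standards and assayed by LC-MS/MS. Cmax was observed and AUClast calculated by linear trapezoid, each divided by dose. The metabolite/parent ratio was also calculated. Genotyping used Sequenom MassARRAY, and log-transformed values were compared by one-way ANOVA.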

[1] = ABCC4 rs2274406 TT (first line), mean (SD)
[2] = ABCC4 rs2274406 TT (third line), mean (SD)
[3] = ABCG2 rs2054576 AA (first line), mean (SD)
[4] = ABCG2 rs2054576 AA (third line), mean (SD)

- Ratio 20(S)-PPD/CK AUClast/D (ABCC4 rs1151471 TT, mean (SD)): 2.12 (2.57) %
- Ratio 20(S)-PPD/CK Cmax/D (ABCC4 rs1151471 TT, mean (SD)): 0.52 (0.50) %
- 20(S)-PPD AUClast/D (ABCC4 rs1189437 GG, n = 1): 3.78 (−)
- 20(S)-PPD Cmax/D (ABCC4 rs1189437 GG, n = 1): 0.11 (−)
- Ratio 20(S)-PPD/CK AUClast/D (ABCC4 rs1189437 GG, n = 1): 31.18 (−) %
- Ratio 20(S)-PPD/CK Cmax/D (ABCC4 rs1189437 GG, n = 1): 6.05 (−) %
- 20(S)-PPD AUClast/D (ABCC4 rs1189437 GT, mean (SD)): 1.25 (0.80)
- 20(S)-PPD Cmax/D (ABCC4 rs1189437 GT, mean (SD)): 0.05 (0.03)
- Ratio 20(S)-PPD/CK AUClast/D (ABCC4 rs1189437 GT, mean (SD)): 7.87 (7.32) %
- Ratio 20(S)-PPD/CK Cmax/D (ABCC4 rs1189437 GT, mean (SD)): 2.35 (2.55) %
- 20(S)-PPD AUClast/D (ABCC4 rs1189437 TT, mean (SD)): 0.54 (0.49)
- 20(S)-PPD Cmax/D (ABCC4 rs1189437 TT, mean (SD)): 0.02 (0.02)
- Ratio 20(S)-PPD/CK AUClast/D (ABCC4 rs1189437 TT, mean (SD)): 2.03 (2.50) %
- Ratio 20(S)-PPD/CK Cmax/D (ABCC4 rs1189437 TT, mean (SD)): 0.50 (0.49) %
- 20(S)-PPD AUClast/D (ABCC4 rs1751034 TC, mean (SD)): 1.51 (1.01)
- 20(S)-PPD Cmax/D (ABCC4 rs1751034 TC, mean (SD)): 0.05 (0.04)
- Ratio 20(S)-PPD/CK Cmax/D (ABCC4 rs1751034 TC, mean (SD)): 2.88 (2.68) %
- 20(S)-PPD AUClast/D (ABCC4 rs1751034 TT, mean (SD)): 0.59 (0.51)
- 20(S)-PPD Cmax/D (ABCC4 rs1751034 TT, mean (SD)): 0.02 (0.02)
- Ratio 20(S)-PPD/CK AUClast/D (ABCC4 rs1751034 TT, mean (SD)): 2.17 (2.45) %
- Ratio 20(S)-PPD/CK Cmax/D (ABCC4 rs1751034 TT, mean (SD)): 0.55 (0.50) %
- 20(S)-PPD AUClast/D (ABCC4 rs2274406 CT, mean (SD)): 0.77 (0.73)
- 20(S)-PPD Cmax/D (ABCC4 rs2274406 CT, mean (SD)): 0.03 (0.03)
- Ratio 20(S)-PPD/CK AUClast/D (ABCC4 rs2274406 CT, mean (SD)): 3.81 (4.77) %
- Ratio 20(S)-PPD/CK Cmax/D (ABCC4 rs2274406 CT, mean (SD)): 1.15 (1.88) %
- 20(S)-PPD AUClast/D [1]: 0.78 (0.55)
- 20(S)-PPD Cmax/D [1]: 0.03 (0.03)
- Ratio 20(S)-PPD/CK AUClast/D [1]: 2.75 (2.87) %
- Ratio 20(S)-PPD/CK Cmax/D [1]: 0.63 (0.46) %
- 20(S)-PPD AUClast/D [2]: 0.97 (1.01)
- 20(S)-PPD Cmax/D [2]: 0.03 (0.03)
- Ratio 20(S)-PPD/CK AUClast/D [2]: 6.34 (9.72) %
- Ratio 20(S)-PPD/CK Cmax/D [2]: 1.49 (1.93) %
- 20(S)-PPD AUClast/D (ABCC4 rs2274407 CA, mean (SD)): 0.70 (0.61)
- 20(S)-PPD Cmax/D (ABCC4 rs2274407 CA, mean (SD)): 0.03 (0.02)
- Ratio 20(S)-PPD/CK AUClast/D (ABCC4 rs2274407 CA, mean (SD)): 3.96 (6.67) %
- Ratio 20(S)-PPD/CK Cmax/D (ABCC4 rs2274407 CA, mean (SD)): 1.04 (1.40) %
- 20(S)-PPD AUClast/D (ABCC4 rs2274407 CC, mean (SD)): 0.87 (0.83)
- 20(S)-PPD Cmax/D (ABCC4 rs2274407 CC, mean (SD)): 0.03 (0.03)
- Ratio 20(S)-PPD/CK AUClast/D (ABCC4 rs2274407 CC, mean (SD)): 4.39 (6.18) %
- Ratio 20(S)-PPD/CK Cmax/D (ABCC4 rs2274407 CC, mean (SD)): 1.18 (1.84) %
- 20(S)-PPD AUClast/D (ABCC4 rs4148546 AA, mean (SD)): 1.01 (0.97)
- 20(S)-PPD Cmax/D (ABCC4 rs4148546 AA, mean (SD)): 0.03 (0.03)
- Ratio 20(S)-PPD/CK AUClast/D (ABCC4 rs4148546 AA, mean (SD)): 6.66 (9.45) %
- Ratio 20(S)-PPD/CK Cmax/D (ABCC4 rs4148546 AA, mean (SD)): 1.37 (1.86) %
- 20(S)-PPD AUClast/D (ABCC4 rs4148546 GA, mean (SD)): 0.87 (0.75)
- 20(S)-PPD Cmax/D (ABCC4 rs4148546 GA, mean (SD)): 0.03 (0.03)
- Ratio 20(S)-PPD/CK AUClast/D (ABCC4 rs4148546 GA, mean (SD)): 4.17 (4.77) %
- Ratio 20(S)-PPD/CK Cmax/D (ABCC4 rs4148546 GA, mean (SD)): 1.32 (1.94) %
- 20(S)-PPD AUClast/D (ABCC4 rs4148546 GG, mean (SD)): 0.47 (0.46)
- 20(S)-PPD Cmax/D (ABCC4 rs4148546 GG, mean (SD)): 0.02 (0.02)
- Ratio 20(S)-PPD/CK AUClast/D (ABCC4 rs4148546 GG, mean (SD)): 1.34 (1.47) %
- Ratio 20(S)-PPD/CK Cmax/D (ABCC4 rs4148546 GG, mean (SD)): 0.41 (0.46) %
- 20(S)-PPD AUClast/D [3]: 0.78 (0.79)
- 20(S)-PPD Cmax/D [3]: 0.03 (0.03)
- Ratio 20(S)-PPD/CK AUClast/D [3]: 4.17 (5.11) %
- Ratio 20(S)-PPD/CK Cmax/D [3]: 1.26 (1.98) %
- 20(S)-PPD AUClast/D [4]: 2.05 (1.51)
- 20(S)-PPD Cmax/D [4]: 0.06 (0.04)
- Ratio 20(S)-PPD/CK AUClast/D [4]: 12.95 (15.83) %
- Ratio 20(S)-PPD/CK Cmax/D [4]: 2.56 (3.02) %
- 20(S)-PPD AUClast/D (ABCG2 rs2054576 GA, mean (SD)): 0.73 (0.53)
- 20(S)-PPD Cmax/D (ABCG2 rs2054576 GA, mean (SD)): 0.03 (0.02)
- Ratio 20(S)-PPD/CK AUClast/D (ABCG2 rs2054576 GA, mean (SD)): 3.30 (5.27) %
- Ratio 20(S)-PPD/CK Cmax/D (ABCG2 rs2054576 GA, mean (SD)): 0.83 (1.11) %
- 20(S)-PPD AUClast/D (ABCG2 rs2231142 GG, mean (SD)): 0.62 (0.53)
- 20(S)-PPD Cmax/D (ABCG2 rs2231142 GG, mean (SD)): 0.02 (0.02)
- Ratio 20(S)-PPD/CK AUClast/D (ABCG2 rs2231142 GG, mean (SD)): 2.95 (3.04) %
- Ratio 20(S)-PPD/CK Cmax/D (ABCG2 rs2231142 GG, mean (SD)): 0.78 (0.71) %
- 20(S)-PPD AUClast/D (ABCG2 rs2231142 GT, mean (SD)): 0.88 (0.83)
- 20(S)-PPD Cmax/D (ABCG2 rs2231142 GT, mean (SD)): 0.03 (0.04)
- Ratio 20(S)-PPD/CK AUClast/D (ABCG2 rs2231142 GT, mean (SD)): 4.13 (5.64) %
- Ratio 20(S)-PPD/CK Cmax/D (ABCG2 rs2231142 GT, mean (SD)): 1.45 (2.39) %
- 20(S)-PPD AUClast/D (ABCG2 rs2231142 TT, mean (SD)): 2.05 (1.51)
- 20(S)-PPD Cmax/D (ABCG2 rs2231142 TT, mean (SD)): 0.06 (0.04)
- Ratio 20(S)-PPD/CK AUClast/D (ABCG2 rs2231142 TT, mean (SD)): 12.95 (15.83) %
- Ratio 20(S)-PPD/CK Cmax/D (ABCG2 rs2231142 TT, mean (SD)): 2.56 (3.02) %
- 20(S)-PPD AUClast/D (ABCG2 rs2231148 AA, mean (SD)): 0.68 (0.31)
- 20(S)-PPD Cmax/D (ABCG2 rs2231148 AA, mean (SD)): 0.03 (0.01)
- Ratio 20(S)-PPD/CK AUClast/D (ABCG2 rs2231148 AA, mean (SD)): 3.01 (2.32) %
- Ratio 20(S)-PPD/CK Cmax/D (ABCG2 rs2231148 AA, mean (SD)): 0.84 (0.60) %
- 20(S)-PPD AUClast/D (ABCG2 rs2231148 AT, mean (SD)): 0.93 (0.97)
- 20(S)-PPD Cmax/D (ABCG2 rs2231148 AT, mean (SD)): 0.03 (0.04)
- Ratio 20(S)-PPD/CK AUClast/D (ABCG2 rs2231148 AT, mean (SD)): 4.06 (6.40) %
- Ratio 20(S)-PPD/CK Cmax/D (ABCG2 rs2231148 AT, mean (SD)): 1.42 (2.72) %
- 20(S)-PPD AUClast/D (ABCG2 rs2231148 TT, mean (SD)): 0.80 (0.80)
- 20(S)-PPD Cmax/D (ABCG2 rs2231148 TT, mean (SD)): 0.03 (0.02)
- Ratio 20(S)-PPD/CK AUClast/D (ABCG2 rs2231148 TT, mean (SD)): 4.75 (7.36) %
- Ratio 20(S)-PPD/CK Cmax/D (ABCG2 rs2231148 TT, mean (SD)): 1.11 (1.45) %
- 20(S)-PPD AUClast/D (ABCG2 rs2725248 AA, mean (SD)): 0.69 (0.78)
- 20(S)-PPD Cmax/D (ABCG2 rs2725248 AA, mean (SD)): 0.02 (0.03)
- Ratio 20(S)-PPD/CK AUClast/D (ABCG2 rs2725248 AA, mean (SD)): 3.94 (7.05) %
- Ratio 20(S)-PPD/CK Cmax/D (ABCG2 rs2725248 AA, mean (SD)): 0.92 (1.40) %
- 20(S)-PPD AUClast/D (ABCG2 rs2725248 CA, mean (SD)): 1.05 (0.79)
- 20(S)-PPD Cmax/D (ABCG2 rs2725248 CA, mean (SD)): 0.04 (0.03)
- Ratio 20(S)-PPD/CK AUClast/D (ABCG2 rs2725248 CA, mean (SD)): 4.84 (5.49) %
- Ratio 20(S)-PPD/CK Cmax/D (ABCG2 rs2725248 CA, mean (SD)): 1.53 (2.29) %
- 20(S)-PPD AUClast/D (ABCG2 rs2725248 CC, mean (SD)): 0.96 (1.03)
- 20(S)-PPD Cmax/D (ABCG2 rs2725248 CC, mean (SD)): 0.03 (0.03)
- Ratio 20(S)-PPD/CK AUClast/D (ABCG2 rs2725248 CC, mean (SD)): 3.24 (3.92) %
Compound: CC(C)=CCC[C@](C)(O)[C@H]1CC[C@]2(C)[C@@H]1[C@H](O)C[C@@H]1[C@@]3(C)CC[C@H](O)C(C)(C)[C@@H]3CC[C@]12C [20(S)-PPD, 20(S)-protopanaxadiol]
